Results of several laboratories.
Target: Protein kinase C iota type (PRKCI, Homo sapiens, UniProt P41743)
Residues used in one study (P41743 1-596): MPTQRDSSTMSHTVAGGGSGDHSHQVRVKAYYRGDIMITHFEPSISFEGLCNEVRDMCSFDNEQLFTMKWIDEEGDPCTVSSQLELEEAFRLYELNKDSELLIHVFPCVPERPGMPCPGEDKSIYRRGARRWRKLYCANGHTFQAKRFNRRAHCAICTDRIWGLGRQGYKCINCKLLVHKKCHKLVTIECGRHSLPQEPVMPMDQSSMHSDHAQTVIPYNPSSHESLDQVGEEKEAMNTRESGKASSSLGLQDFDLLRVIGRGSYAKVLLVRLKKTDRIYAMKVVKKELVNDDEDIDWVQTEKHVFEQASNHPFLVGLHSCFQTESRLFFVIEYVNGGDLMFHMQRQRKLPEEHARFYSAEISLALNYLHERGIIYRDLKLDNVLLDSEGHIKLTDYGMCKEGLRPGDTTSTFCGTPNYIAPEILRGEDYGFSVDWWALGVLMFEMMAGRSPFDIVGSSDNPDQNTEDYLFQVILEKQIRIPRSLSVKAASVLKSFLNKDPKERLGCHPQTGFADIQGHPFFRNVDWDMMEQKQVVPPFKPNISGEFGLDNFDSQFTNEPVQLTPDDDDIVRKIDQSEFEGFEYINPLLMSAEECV

CC(C)(C)c1cc(C=C(C#N)C#N)cc(Br)c1O — remaining activity (enzyme activity; inhibitor; 0.5 µM): 100%
COc1cc(Nc2ncc(F)c(Nc3ccc4c(n3)NC(=O)C(C)(C)O4)n2)cc(OC)c1OC — inhibition (binding; 10 µM): 35%
O=c1[nH]c2ccccc2n1C1CCN(Cc2ccc(-c3[nH]c4cc5ncnc5cc4nc3-c3ccccc3)cc2)CC1 — remaining signal (cell-free assay; 0.5 µM): 97%
Cn1cncc1[C@](O)(COc1ccc(C#N)cc1-c1ccc(OC(F)(F)F)cc1)c1ccc(C#N)cc1 — remaining binding (cell-free assay; competition with immobilised ligand; 1 µM): 100%
Cn1cc(-c2cc(F)cc(N3CCn4c(cc5c4CCCC5)C3=O)c2CO)cc(Nc2ccc(N3CCN(C4COC4)CC3)cn2)c1=O — inhibition (enzyme activity; inhibitor; 0.1 µM): -3%
COc1ncccc1-c1cnn2ccc(N3CCN(C(=O)OC(C)C)CC3)nc12 — remaining binding (binding; competition with immobilised ligand; 1 µM): 90%
COCc1c(-c2cc3cc(C)cc(OC)c3s2)c2c(N)ncnn2c1CN1CCNC(=O)C1 — inhibition (cell-free assay; competition with immobilised ligand; 1 µM): 80%
Cn1cc(-c2cccc(N3CCc4c(sc5c4CC(C)(C)C5)C3=O)c2CO)cc(Nc2ccncn2)c1=O — inhibition (enzyme activity; inhibitor; 1 µM): 6%
